Experimental data taken from ChEMBL document CHEMBL1130035, “Aroyl(aminoacyl)pyrroles, a new class of anticonvulsant agents” (J Med Chem, 1997).
Calls of active or inactive are those of the source. The calls are words filed in the database; no cut-off is given here.

Assays:
Mus musculus [1] = assay: Anticonvulsant activity in mouse maximal electroshock seizure test following i.p. administration.; assay type: functional; conditions: ip
How it was run: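 Test agent given ip as a suspension at 30, 100 and 300 mg/kg to one to four mice, observed at 30 min and, in a separate test, at 4 h. Quantified values are ED50 (mg/kg) with 95% confidence limits.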

Mus musculus [2] = assay: (§1) Minimal motor impairment was measured in mouse by rotating rod test upon intraperitoneal administration; conditions: ip
Rattus norvegicus [3] = assay: Compound was tested for anticonvulsant activity by maximal electroshock seizure(MES) test in rat upon intraperitoneal administration; assay type: functional; conditions: ip
[4] = (§2) Ratio of TD50/ED50; TI indicates Therapeutic index
Mus musculus [5] = assay: Ability to block seizures induced by bicuculline after intraperitoneal administration; NA indicates not active; assay type: functional, organism-based
[6] = as §1; assay type: toxicity; conditions: in vivo, ip
How it was run: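 Mouse rotorod (rotating rod) test for minimal motor impairment after ip dosing, run alongside the MES and scMET screens. Reported as TD50 (mg/kg) ip with 95% confidence limits.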

[7] = as §2; conditions: read-out: TI
How it was run: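 Protective index calculated as TD50 (rotorod, ip) divided by MES ED50 (ip), both in mg/kg.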

[8] = Minimal motor impairment was measured in rat by overt evidence of ataxia upon intraperitoneal administration; conditions: in vivo, ip
Rattus norvegicus [9] = assay: Minimal motor impairment was measured in rat by rotating rod test upon intraperitoneal administration; conditions: ip
Mus musculus [10] = assay: Effective dose was determined by Maximum Electroshock Seizure test after intraperitoneal dose in mouse; conditions: ip
[11] = Toxic dose was measured in rat by rotating rod test.; conditions: in vivo
[12] = Toxic dose was measured in mouse by rotating rod test; conditions: in vivo
[13] = Ratio of TD50/ED50.; assay type: ADME; conditions: read-out: TI
How it was run: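 Maximal electroshock seizure ED50 was determined with ip dosing and reported in mg/kg with 95% confidence limits. TD50 was determined ip by the rotating rod test for minimal motor impairment, and in some cases by overt ataxia. Protective index = TD50/ED50.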

Mus musculus [14] = assay: Ability to block seizures induced by bicuculline after intraperitoneal administration.; assay type: functional; conditions: ip

Row | SMILES | ED50 (Mus musculus [1]) | ED50 (Rattus norvegicus [3]) | TD50 [6] | selectivity ratio [7] | TD50 [8] | also measured
1 | NC(=O)N1c2ccccc2C=Cc2ccccc21 [CARBAMAZEPINE] | 9.9 mg/kg | 36 mg/kg | – | – | – | TD50 (Mus musculus [2]): 47.8 mg/kg; selectivity ratio [4]: 4.93; ED50 (Mus musculus [5]): inactive
2 | Cc1c(C(=O)CN2CCCC2)c(C)n(C)c1C(=O)c1ccc(Cl)cc1 | 15.2 mg/kg | 16.2 mg/kg | 54.8 mg/kg | 3.6 | 203 mg/kg | –
3 | Cl.Cn1cc(C(=O)CNC23C[C@H]4C[C@@H](C2)C[C@@H](C3)C4)cc1C(=O)c1ccccc1Cl | 159 mg/kg | – | > 250 mg/kg | > 1.57 | – | –
4 | Cn1cc(C(=O)c2ccc(Cl)cc2)cc1C(=O)CN1CCCCC1 | 59.7 mg/kg | – | 141 mg/kg | 2.36 | – | –
5 | Cc1c(C(=O)CN2CCOCC2)c(C)n(C)c1C(=O)c1ccc(Cl)cc1 | 87.6 mg/kg | – | 233 mg/kg | 2.66 | – | –
6 | Cn1cc(C(=O)CN2CCCC2)cc1C(=O)c1cccc(Cl)c1.[O-][Cl+3]([O-])([O-])O | 16.5 mg/kg | – | 55.6 mg/kg | 3.38 | – | –
7 | CCCC(CCC)C(=O)O [VALPROIC ACID] | – | – | – | – | – | TD50 (Rattus norvegicus [9]): 859 mg/kg
8 | Cl.Cn1cc(C(=O)CN2CCOCC2)cc1C(=O)c1cccc(Cl)c1 | 37.4 mg/kg | 72 mg/kg | 110 mg/kg | 2.96 | > 500 mg/kg | –
9 | O=C1NC(=O)C(c2ccccc2)(c2ccccc2)N1 [PHENYTOIN] | – | – | – | – | – | ED50 (Mus musculus [10]): 6.48 mg/kg; TD50 [11]: > 500 mg/kg; TD50 [12]: 42.8 mg/kg; selectivity ratio [13]: 6.6
10 | CCN(CC)CC(=O)c1cc(C(=O)c2ccc(Cl)cc2)n(C)c1.Cl | – | 19.3 mg/kg | 40.5 mg/kg | 2.81 | > 500 mg/kg | –
11 | CCN(CC)CC(=O)c1c(C)c(C(=O)c2ccc(Cl)cc2Cl)n(C)c1C | 14.9 mg/kg | 19.4 mg/kg | 50.6 mg/kg | 3.38 | > 500 mg/kg | –
12 | O=C(CN1CCOCC1)c1c[nH]c(C(=O)c2ccc(Cl)cc2)c1 | 86.2 mg/kg | 41 mg/kg | 84.1 mg/kg | 0.98 | 88 mg/kg | –
13 | CCN(CC)CC(=O)c1c(C)c(C(=O)c2ccc(Cl)cc2)n(C)c1C | 10.3 mg/kg | 15.5 mg/kg | 37.7 mg/kg | 3.65 | > 250 mg/kg | –
14 | Cn1cc(C(=O)CN2CCCC2)cc1C(=O)c1ccc(Cl)cc1 | 49.1 mg/kg | 17.9 mg/kg | 240 mg/kg | 4.89 | > 500 mg/kg | –
15 | Cl.Cn1cc(C(=O)CN2CCCCCC2)cc1C(=O)c1ccc(Cl)cc1 | 27.5 mg/kg | 22 mg/kg | 46.1 mg/kg | 1.67 | > 500 mg/kg | –
16 | CCN(CC)CC(=O)c1cc(C(=O)c2ccc(OC)cc2)n(C)c1.Cl | 33 mg/kg | – | 45.1 mg/kg | 1.37 | – | –
17 | Cc1c(C(=O)CN2CCCCC2)c(C)n(C)c1C(=O)c1ccc(Cl)cc1 | 23.9 mg/kg | 28.1 mg/kg | 113 mg/kg | 4.73 | > 500 mg/kg | ED50 (Mus musculus [14]): 25.2 mg/kg
18 | Cn1cc(C(=O)CN2CCCCC2)cc1C(=O)c1ccc(Cl)cc1 | 24.4 mg/kg | 8.4 mg/kg | 74.2 mg/kg | 3.05 | 342 mg/kg | –
19 | Cc1c(C(=O)CN2CCCC2)c(C)n(C)c1C(=O)c1ccc(Cl)cc1Cl.Cl | 10.3 mg/kg | 19 mg/kg | 23.8 mg/kg | 2.3 | > 200 mg/kg | –
